Assay results pooled from the literature.
Each line is one published result; the experiments were not run side by side.
CDK9 with cyclin T1: Cyclin-dependent kinase 9, with cyclin T1 (CDK9, Homo sapiens, UniProt P50750)
CDK9: Cyclin-dependent kinase 9 (CDK9, Homo sapiens, UniProt P50750)
CDK9 with cyclin K: Cyclin-dependent kinase 9, with cyclin K (CDK9, Homo sapiens, UniProt P50750)

| Compound | target | assay | setting | quantity | value |
| --- | --- | --- | --- | --- | --- |
| CNC(=O)c1cc(Oc2ccc(NC(=O)Nc3ccc(Cl)c(C(F)(F)F)c3)cc2)ccn1 | CDK9 with cyclin T1 | enzyme activity, inhibitor | 0.3 µM | inhibition | -4% |
| C=CC(=O)Nc1cc(Nc2nccc(Nc3cc(Cl)c(F)cc3C(C)(C)O)n2)c(OC)cc1N1CC[C@@H](N(C)C)C1 | CDK9 with cyclin T1 | enzyme activity, inhibitor | 1 µM | inhibition | 10% |
| CNC(=O)c1ccc(Nc2ncc(C(F)(F)F)c(NCc3nccnc3N(C)S(C)(=O)=O)n2)cc1 | CDK9 | cell-free assay, competition with immobilised ligand | 0.1 µM | remaining binding | 86% |
| COc1cc(-c2cc(-c3ccc(N4CCNCC4)cc3)cnc2C)cc(OC)c1OC | CDK9 with cyclin T1 | enzyme activity, inhibitor | 1 µM | inhibition | 3% |
| CCC(=O)N[C@@H]1CC[C@H](C(=O)N(C)c2ccc(-c3nc4ccccc4o3)cc2)C1 | CDK9 | cell-free assay, competition with immobilised ligand | 1 µM | remaining binding | 100% |
| C#Cc1cccc(Nc2ncnc3cc(OCCOC)c(OCCOC)cc23)c1 | CDK9 with cyclin T1 | cell-free assay | 0.5 µM | remaining signal | 87.3% |
| CS(=O)(=O)Nc1cccc(-c2csc(NC(=O)CSc3nc4nccnc4c(=O)n3CCc3ccccc3)n2)c1 | CDK9 with cyclin K | enzyme activity, inhibitor | 10 µM | inhibition | -1% |
| Nc1ncnc2occ(-c3ccc(NC(=O)Nc4cc(C(F)(F)F)ccc4F)cc3)c12 | CDK9 | cell-free assay, inhibitor | 20 µM | remaining signal | 0.15% |
| N#CCCc1ccc2c(c1)-c1[nH]c3ccc([N+](=O)[O-])cc3c1CC(=O)N2 | CDK9 with cyclin K | cell-free assay | 0.5 µM | remaining signal | 23.7% |
| CS(=O)(=O)NCC[C@H](NC(=O)c1cncc2c1cnn2-c1ccc(F)cc1)c1ccnc(S(C)(=O)=O)c1 | CDK9 | cell-free assay, competition with immobilised ligand | 1 µM | remaining binding | 100% |
| CN(C)C1CCN(CC#Cc2nn(C3CCCC3)c3nc(NCc4ccccc4)ncc23)C1 (stereo not drawn) | CDK9 with cyclin T1 | enzyme activity, inhibitor, FRET | 0.1 µM | inhibition | 5% |
| O=C1Nc2ccc(Cl)cc2C1=Cc1cc(Cl)c(O)c(Cl)c1 | CDK9 with cyclin K | cell-free assay | 0.5 µM | remaining signal | 79.4% |
| CC(C)(C)c1nc(-c2cccc(NS(=O)(=O)c3c(F)cccc3F)c2F)c(-c2ccnc(N)n2)s1 | CDK9 with cyclin K | enzyme activity, inhibitor, radiometric | 1 µM | remaining activity | 98% |
| O=C1NC(=O)c2cc(Nc3ccc(F)cc3)c(Nc3ccc(F)cc3)cc21 | CDK9 with cyclin K | cell-free assay | 0.5 µM | remaining signal | 90.8% |
| Cc1cc(NC(=O)c2cccc(S(F)(F)(F)(F)F)c2)cc(-n2ccn3nc(-c4cccnc4)cc23)c1 | CDK9 | cell-free assay, competition with immobilised ligand | 1 µM | remaining binding | 100% |
| CCCS(=O)(=O)Nc1ccc(F)c(C(=O)c2c[nH]c3ncc(-c4ccc(Cl)cc4)cc23)c1F | CDK9 with cyclin T1 | enzyme activity, inhibitor | 1 µM | inhibition | < 10% |
| Cc1ccc(NC(=O)c2ccc(C)c(C(F)(F)F)c2)cc1C#Cc1nn(C2CCC(O)CC2)c2ncnc(N)c12 (stereo not drawn) | CDK9 with cyclin T1 | cell-free assay | 10 µM | remaining signal | 113% |
| CCc1ccccc1C(=O)Nc1n[nH]c2c(C)c(F)c(C3C(C#N)=C(C)N(C)C(C)=C3C#N)cc12 | CDK9 | cell-free assay, competition with immobilised ligand | 1 µM | remaining binding | 94% |
| Cc1ccc(-n2nc(C(C)(C)C)cc2NC(=O)Nc2ccc(OCCN3CCOCC3)c3ccccc23)cc1 | CDK9 with cyclin T1 | enzyme activity, inhibitor | 10 µM | inhibition | -17% |
| CCCCNc1ncc2c(-c3ccc(F)cc3)nn(C[C@H]3CC[C@H](N)CC3)c2n1 | CDK9 | target engagement in cells, inhibitor, chemoproteomics | 20 mM | inhibition | 29.3% |
| CCCOc1ccc([C@H]2[C@H](C(=O)O)[C@@H](c3ccc4c(c3)OCO4)CN2CC(=O)Nc2c(CC)cccc2CC)cc1 | CDK9 | cell-free assay, competition with immobilised ligand | 1 µM | remaining binding | 88% |
